Legend:
[1] = system: HT-29 human colon cancer cell line; assay: Cytotoxicity against HT-29 cell line; assay type: cell-based; settings: HT-29, read-out: cytotoxicity IC50 (concentration inhibiting HT-29 cell growth by 50%)
In short: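 Pure isolates were tested against HT-29 human colon cancer cells, with a positive control. IC50 is the concentration that inhibits HT-29 cell growth by 50%, and an IC50 below 10 μM is counted as active.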

NF-κB p65 = NF-κB p65 (Homo sapiens, UniProt Q04206); assay: NF-κB p65 inhibition assay; assay type: cell-based
[2] = Hydroxyl radical-scavenging assay; assay type: biochemical; settings: ED50 <20 μM considered active
In short: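 In vitro scavenging assay run on the solvent partitions of the methanolic root-bark extract (hexanes, CHCl3, EtOAc, n-BuOH) and on pure isolates, with a positive control. ED50 is the concentration that scavenges hydroxyl radicals by 50%.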

Sequence of NF-κB p65 (Q04206 whole entry): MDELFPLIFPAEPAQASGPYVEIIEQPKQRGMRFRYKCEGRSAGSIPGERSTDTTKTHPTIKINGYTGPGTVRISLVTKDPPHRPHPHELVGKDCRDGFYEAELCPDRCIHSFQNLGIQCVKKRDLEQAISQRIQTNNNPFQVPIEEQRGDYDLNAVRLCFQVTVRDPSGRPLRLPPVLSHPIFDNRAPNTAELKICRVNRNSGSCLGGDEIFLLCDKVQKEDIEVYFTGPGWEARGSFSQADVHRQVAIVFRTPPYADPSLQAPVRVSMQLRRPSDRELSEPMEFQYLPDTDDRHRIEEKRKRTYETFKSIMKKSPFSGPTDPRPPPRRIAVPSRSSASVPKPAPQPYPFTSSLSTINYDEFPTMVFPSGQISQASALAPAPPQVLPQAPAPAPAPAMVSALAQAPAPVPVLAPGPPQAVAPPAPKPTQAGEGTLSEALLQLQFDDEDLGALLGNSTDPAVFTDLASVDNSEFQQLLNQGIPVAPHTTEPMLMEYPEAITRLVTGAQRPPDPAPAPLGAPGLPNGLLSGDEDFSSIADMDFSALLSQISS

SMILES | hydroxy radical-scavenging ED50 (concentration scavenging hydroxyl radical by 50%) [2] [nM] | also measured
C=CC(C)(CO)c1cc(CC(=O)c2ccc(O)cc2O)c(O)cc1O (stereo not drawn) [compound 11, 2,4-dihydroxy-2′,4′-dihydroxy-5′-(1-hydroxy-2-methylbut-3-en-2-yl)deoxybenzoin] | 630 | IC50 [1]: > 10000 nM; IC50 (NF-κB p65): > 20000 nM
C=CC(C)(CO)c1cc2c(=O)c(-c3ccc(O)cc3O)coc2cc1O (stereo not drawn) [compound 8, 7-hydroxy-6-(1-hydroxy-2-methylbut-3-en-2-yl)-2′,4′-dihydroxyisoflavone] | 2200 | IC50 [1]: > 10000 nM; IC50 (NF-κB p65): 450 nM
C=CC(C)(C)c1cc(C(=O)c2c(-c3cc(-c4cc5cc(C(C)(C)C=C)c(O)cc5oc4=O)c(O)cc3O)oc3cc(O)ccc23)c(O)cc1O [compound 1, sphenostylisin A] | 710 | NF-κB inhibitory potency relative to compound 3 (NF-κB p65; times more potency than compound 3): 75 times; NF-κB p65 inhibitory potency relative to the positive control rocaglamide (NF-κB p65; times more potent than rocaglamide): > 10 times
C=CC(C)(C)c1cc(-c2oc3cc(O)ccc3c2Cc2cc(-c3cc4cc(C(C)(C)C=C)c(O)cc4oc3=O)c(O)cc2O)c(O)cc1O [compound 2, sphenostylisin B] | 730 | –
C=CC(C)(C)c1cc2cc(-c3ccc(O)cc3O)c(=O)oc2cc1O [compound 4, 7-hydroxy-6-(2-methylbut-3-en-2-yl)-2′,4′-dihydroxy-3-phenylcoumarin] | 2600 | NF-κB p65 inhibitory activity retained relative to compound 1 (NF-κB p65; fraction of the activity of 1): one-tenth
C=CC(C)(CO)c1cc2cc(-c3ccc(O)cc3O)c(=O)oc2cc1O (stereo not drawn) [compound 7, 7-hydroxy-6-(1-hydroxy-2-methylbut-3-en-2-yl)-2′,4′-dihydroxy-3-phenylcoumarin] | >20000 | –
C=CC(C)(O)Cc1cc2cc(-c3ccc(O)cc3O)c(=O)oc2cc1O (stereo not drawn) [compound 6, 7-hydroxy-6-(2-hydroxy-2-methylbut-3-en-1-yl)-2′,4′-dihydroxy-3-phenylcoumarin] | >20000 | –
O=c1c(O)c(-c2ccc(O)c(O)c2)oc2cc(O)cc(O)c12 [quercetin, reference compound] | 1200 | –
C=CC(C)(C)c1cc2c(cc1O)OC[C@H](c1cc(-c3oc4cc(O)ccc4c3C(=O)c3cc(C(C)(C)C=C)c(O)cc3O)c(O)cc1O)C2 [compound 3, sphenostylisin C] | 940 | –
CC1(C)c2cc(CC(=O)c3ccc(O)cc3O)c(O)cc2OC1CO (stereo not drawn) [compound 9, 2,4-dihydroxy-2′-dihydroxy-5′-(2,4′-epoxy-3-methylbut-1-ol-3-yl)deoxybenzoin] | 1000 | –
CC1(C)c2cc3cc(-c4ccc(O)cc4O)c(=O)oc3cc2OC1CO (stereo not drawn) [compound 5, 6-(2,7-epoxy-3-methylbut-1-ol-3-yl)-2′,4′-dihydroxy-3-phenylcoumarin] | 18500 | –
C=CC(C)(O)Cc1cc(CC(=O)c2ccc(O)cc2O)c(O)cc1O (stereo not drawn) [compound 10, 2,4-dihydroxy-2′,4′-dihydroxy-5′-(2-hydroxy-2-methylbut-3-en-1-yl)deoxybenzoin] | 600 | IC50 [1]: > 10000 nM; IC50 (NF-κB p65): > 20000 nM
